Screening results as filed in PubChem BioAssay.
Hits are enriched below; roughly 9.4% of the tested compounds scored in any of these assays.
Beta cell apopt: beta cell apoptosis inhibition; INS-1E cytokine-induced death, ATP luminescence, 48 h; percent of positive-control rescue, neutral wells zero; protection from apoptosis, % (concentration not given with the values); 300,000 tested, 0.8% active;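 active means Every replicate reaches about 75%, or at least half do and their mean reaches it too, limit read from the data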;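 further: 0% = cytokine-treated negative control wells and 100% = positive control rescue; higher means more ATP so stronger rescue from cytokine killing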
Mdm2 MdmX PPI: disrupts the human Mdm2-MdmX interaction | O15151+Q00987 | SaOS-2 split-luciferase Mdm2/MdmX complementation, luminescence | inhibition, % at 8 µM | 330,000 tested, 3% active;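 active means inhibition of at least 50% at 8 µM in the primary screen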
Target sequence (O15151 whole entry, looked up): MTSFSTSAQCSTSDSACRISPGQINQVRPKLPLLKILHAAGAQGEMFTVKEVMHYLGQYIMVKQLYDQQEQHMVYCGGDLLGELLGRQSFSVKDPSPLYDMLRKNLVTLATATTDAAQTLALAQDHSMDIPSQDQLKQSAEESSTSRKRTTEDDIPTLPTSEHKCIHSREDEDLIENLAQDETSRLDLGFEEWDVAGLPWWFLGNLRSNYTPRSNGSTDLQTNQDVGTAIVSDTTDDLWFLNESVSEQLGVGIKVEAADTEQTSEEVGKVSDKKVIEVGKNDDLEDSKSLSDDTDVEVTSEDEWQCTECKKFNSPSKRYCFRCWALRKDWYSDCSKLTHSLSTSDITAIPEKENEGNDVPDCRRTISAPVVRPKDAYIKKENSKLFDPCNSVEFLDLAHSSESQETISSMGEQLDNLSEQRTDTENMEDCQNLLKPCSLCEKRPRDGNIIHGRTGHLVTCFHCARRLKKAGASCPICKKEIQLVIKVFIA
Target sequence (Q00987 whole entry, looked up): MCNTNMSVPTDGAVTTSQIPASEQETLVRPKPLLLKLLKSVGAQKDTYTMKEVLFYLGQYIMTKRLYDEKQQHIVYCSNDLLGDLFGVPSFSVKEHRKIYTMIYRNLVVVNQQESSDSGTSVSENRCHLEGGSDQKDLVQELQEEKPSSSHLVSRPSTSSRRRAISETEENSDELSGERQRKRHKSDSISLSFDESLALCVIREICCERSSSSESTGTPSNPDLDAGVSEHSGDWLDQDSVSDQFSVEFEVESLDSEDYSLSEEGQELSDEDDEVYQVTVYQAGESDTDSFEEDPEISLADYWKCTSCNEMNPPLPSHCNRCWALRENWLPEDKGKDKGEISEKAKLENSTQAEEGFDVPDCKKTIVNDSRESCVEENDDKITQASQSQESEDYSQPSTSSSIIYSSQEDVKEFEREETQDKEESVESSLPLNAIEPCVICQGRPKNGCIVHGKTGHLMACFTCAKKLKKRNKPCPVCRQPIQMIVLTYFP
SKKanGAS inh: SKKanGAS growth inhibition; AID 1662; 300,000 tested, 1.3% active; inhibition, % at 7.5 µM; S. pyogenes SKKanGAS, kanamycin growth, BacTiter-Glo, 6 h;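 active means mean replicate score, as percent of positive control median, at least 50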;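 further: strain carries kanamycin resistance gene driven by streptokinase promoter and grows in 40 µg/ml kanamycin; loss of luminescence reflects streptokinase promoter inhibition or plain growth inhibition; 0% = median of DMSO wells and 100% = positive control at its reference dose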
T cruzi repl: blocks replication of Trypanosoma cruzi. T. cruzi beta-gal in NIH3T3, luminescence, 90 h. inhibition, % (test concentration not listed). 300,000 tested, 1.4% active. AID 1885;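 active means mean inhibition across valid replicates above about 55%, limit read from the data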;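 further: signal also drops with host cell toxicity which is not excluded here; 0% = plate median of DMSO wells and 100% = zero luminescence signal; higher percent means less beta-gal luminescence so fewer parasites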
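Incubation – ≥90 h infection period, 3 h prior cell attachment · System – NIH/3T3 fibroblasts plus reporter T. cruzi · Doses – compound pinned at 50 nL/well, DMSO · Read-out basis – percent inhibition of parasite-derived β-gal signal · Signal – luminescent β-galactosidase signal after 60 min lysis · Also added – 5000 T. cruzi trypomastigotes/well · Medium – Low-serum DMEM with 2% FBS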
CSC inhib: blocks cancer stem cells; cancer stem cell-like cells viability, luminescence; inhibition, % at 7.5 µM; 300,000 tested, 1.1% active; in the data active means inhibition above about 75%; tested in HMLE shEcad cells
L major viab: Leishmania major promastigote growth inhibition. Leishmania major promastigotes, resazurin fluorescence viability. inhibition, % at 10 µM. 200,000 tested, 9% active; in the data active means inhibition above about 50%;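 further: promastigotes grown with compound for 44 hours at 28 °C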
* hit, by the source's call; . = not tested or not shown.

SMILES	Beta cell apopt	Mdm2 MdmX PPI	SKKanGAS inh	T cruzi repl	CSC inhib	L major viab
O=c1[nH]c(CSc2nc3ccccc3s2)nc2ccccc12	3	-23	9	-4	-18	.
Cc1ccc(CN2CCN(Cc3ccc(-n4cccn4)cc3C)CC2CCO)cc1 (stereo not given)	2	0	2	62*	-2	21
Cc1ccc(S(=O)(=O)N2CCC(C(=O)NCC(C)(C)N3CCOCC3)CC2)c(C)c1	4	-7	.	.	.	.
OC(COCc1ccc(Cl)cc1)CN1CCc2ccccc2C1 (stereo not given)	-1	15	1	0	28	73*
CC(C)c1cc(O)c(-c2ccccc2)c(=O)n1-c1ccc(Cl)cc1	-1	-14	-13	.	-13	.
COc1c(F)c(F)c(C(=O)Nc2ccc(-c3nc4ccccc4[nH]3)cc2)c(F)c1F	1	15	-10	26	0	-4
Cc1ccc(C)c(N2CCN(CCN3CCCCC3)CC2)c1	-4	31	7	41	56	.
C=CCn1c(COc2ccccc2)nnc1SCc1ccc(C#N)cc1	-2	26	-7	14	-13	40
Cc1noc(C)c1NC(=O)Nc1cccc2c1O[C@H](CN(C)S(=O)(=O)c1cccs1)[C@@H](C)CN([C@H](C)CO)C2=O	-4	13	.	.	.	.
CC(C)NC(=O)C1CCN(C2CCN(C(=O)c3cc4c(s3)CCCCC4)CC2)CC1	6	-21	3	1	12	89*
CCCCNC(=O)N1CCN(C/C=C/c2ccccc2)CC1	0	13	-6	-7	7	53*
C=CCc1cc(C)ccc1OCCn1ccnc1	.	0	-2	0	-29	4
Clc1cccc(CN2CCc3c([nH]c4ccccc34)C2)c1Cl	-2	41	20	20	111*	.
Nc1nc2sc3c(c2c(=O)s1)CCCC3	-1	17	0	1	8	17
COCCCNCCCOc1ccc(Cl)cc1C(C)(C)C	8	44	5	46	23	100*
Cc1ccc(CN(C)C2CCN(C)CC2)cc1	-3	-21	-2	7	7	.
N#Cc1c(NC(=O)CSc2ncnc3c2cnn3-c2ccccc2Cl)sc2c1CCCC2	11	25	16	-1	38	12
c1cc2cc(-c3c(-c4ccc5c(c4)OCO5)noc3-c3ccsc3)ccc2[nH]1	15	-1	42	48	121*	.
CCCNC(=O)c1onc(CSc2ccc(Cl)cc2)c1C(=O)NCCC(C)C	4	11	30	33	93*	.
COc1cc(OC)c2c(-c3cccc(-c4ccc(OC(F)(F)F)cc4)c3)cc(=O)oc2c1	.	18	.	.	.	.
CC(=O)c1ccc(OCCNS(=O)(=O)c2ccc(-n3cnnn3)cc2)cc1	-3	2	-4	-13	-2	.
CCc1ccc2c(c1)Sc1ccccc1CC2N1CCN(C)CC1 (stereo not given)	4	44	11	40	35	.
Cc1csc2c(N(C)CCO)ncnc12	1	7	-1	-1	-9	.
CC1(C)CSC(=NCCc2ccccc2)N1C(=O)c1ccc(C#N)cc1	-4	3	-1	4	12	92*
Cc1ccc(NC(=O)Nc2ccccc2)cc1[N+](=O)[O-]	-8	-28	-4	21	18	-8
SMILES	Beta cell apopt	Mdm2 MdmX PPI	SKKanGAS inh	T cruzi repl	CSC inhib	L major viab
CC(=O)Nc1ccc(C(=O)OCC(=O)N2CC3(C)CC2CC(C)(C)C3)cc1 (stereo not given)	-1	-20	.	.	-21	.
COc1cccc(N2C(=O)C(c3ccccc3)=C(c3nc4ccccc4s3)C2NC(C)=O)c1 (stereo not given)	8	-13	11	12	-3	26
Cc1ccc(C(=O)NCc2ccco2)cc1S(=O)(=O)Nc1cccc(C)c1C	-2	4	2	-10	0	16
C=CCNCCCOc1ccc(Cl)cc1Br	-6	29	-2	-2	8	78*
O=C(O)CC1(CC(=O)Nc2cccc(C(=O)O)c2)CCCC1	-4	6	-3	8	-18	.
Cc1ccc(NC(=O)N2CCN(C/C=C/c3ccccc3)CC2)cc1	-2	9	-4	9	1	20
COCCN(C(=S)Nc1cc(C)ccc1C)C(C)c1cccnc1 (stereo not given)	-15	12	-7	-2	6	95*
Cc1ccc(Cc2cnc(N3C(=N)SC(c4ccccc4)C3=O)s2)cc1 (stereo not given)	0	22	104*	-26	30	-10
O=C(CN1C(=O)NC2(CCCCCC2)C1=O)Nc1ccccc1[N+](=O)[O-]	-2	6	.	.	5	.
Oc1ccc(NC(=S)N=Nc2c(O)[nH]c3ccccc23)cc1	3	36	7	-35	12	2
CC1CCCCN1c1cc(C#N)c(C#N)cc1[N+](=O)[O-] (stereo not given)	7	-8	12	2	81*	1
CCN(CC)S(=O)(=O)c1ccc(N2CCCC2)c(NS(=O)(=O)c2ccccc2)c1	-1	4	0	-5	2	63*
C/C(=C\c1ccccc1)CN1CCN(Cc2ccc(C)o2)C(CCO)C1 (stereo not given)	-7	17	-2	12	10	83*
CNc1ccc(/C=C/C(=O)c2cccc3ccccc23)cc1[N+](=O)[O-]	-13	21	42	-5	38	99*
CCCc1nc(NCc2ccncc2)c2nnn(Cc3ccccc3F)c2n1	16	-14	3	16	8	57*
Cc1ccc[n+](CC(=O)/C=C2\N(C)c3ccccc3C2(C)C)c1	68	-15	2	0	31	3
Oc1ccc(CNC2CCCCC2)cc1	3	11	0	-5	-16	90*
CCOC(=O)N1CCN(C(=O)c2cc3c(s2)-c2ccc(Cl)cc2S(=O)(=O)C3)CC1	5	-5	-2	7	3	-4
CS(=O)(=O)c1ccc2nc(NC(=O)c3ccccc3)sc2c1	14	-93	6	20	8	.
CCCCOc1ccc2c(c1)/C(=C(\C(Cl)=C(Cl)Cl)[N+](=O)[O-])N2	0	2	4	-19	-12	9
C/C=C/c1ccc(OCCOc2cc(C=O)ccc2OC)c(OC)c1	-10	-68	5	-22	-14	85*
COc1ccc(NS(=O)(=O)c2cccc(C(=O)NNC(=O)c3ccc(Br)o3)c2)cc1	-11	30	2	-9	1	.
CCc1ccc(NC(=S)N(Cc2cccnc2)Cc2ccco2)cc1	-5	15	.	.	5	100*
CCN(CC)S(=O)(=O)c1ccc(N2CCCCC2)c(NC(=O)/C=C/c2cc(OC)c(OC)c(OC)c2)c1	.	12	10	13	-2	69*
C=CCN(c1ccccc1Cl)S(=O)(=O)c1cccc(C(=O)NCCc2ccc(OC)cc2)c1	2	27	-4	31	-2	64*
